The values below come from PubChem BioAssay AID463111 (Johns Hopkins Ion Channel Center, 2010).

About 2,800 (0.9%) of roughly 310,000 compounds were called active.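 How the source made its calls: active means B-score of the integrated calcium signal more than 4 SD below the library mean, with starting fluorescence not abnormally high; inactive means the rest.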 What follows is part of a selection rich in actives, with near analogues and random picks from the rest. Residues, ends and D or L forms follow the SMILES beside them. *: point of attachment. Bz = O=C(c1ccccc1)*

The nature of this test: RGS4 potentiators or activators, primary screen, cell-based, HEK293 M3R inducible RGS4, calcium flux (AID 463111).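 On B-score: negative B-score means reduced calcium response which marks RGS4 activation or potentiation.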 As to conditions: HEK293 M3R/inducible RGS4, carbachol calcium flux Fluo4, at 10 µM; stronger effect = lower value. In outline:
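Test system: HEK293 cells with stable M3R and inducible RGS4; also added: carbachol at ECmax as muscarinic agonist stimulus; schedule: dye loading 30 min 37 °C, buffer rest 30 min RT; technique: kinetic calcium fluorescence imaging with Fluo4-AM dye, 2 µM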
A general note: Calcium flux is commonly read through the fluorescence of an indicator in the cells.
Consider `Cc1ccc(-c2cc(C(=O)Nc3nn[nH]n3)c3ccccc3n2)c(C)c1`, for which the B-score entry was “inactive”. Take `COc1ccc(NS(=O)(=O)c2ccc(N3CCN(CCO)CC3)c([N+](=O)[O-])c2)cc1`: the B-score result is “inactive”. The value for `Cc1ccccc1CNC(=O)CCC(=O)N1Cc2ccccc2Oc2ncccc21` was “inactive”; that for `Cc1cc(Cl)ccc1OCc1nc(-c2ccncc2)no1` was “inactive”; that for `COc1cccc(CNC(=O)CCC2CCCN(Cc3ccc(OC(F)F)cc3)C2)c1` (centres undefined) was -12 (active).

`COc1ccc(/C=C/C(=O)c2ccc(NS(=O)(=O)c3ccc(C)cc3)cc2)cc1O`: the B-score entry is “inactive”. As for `COc1cc(/C=C/C(=O)N2c3ccccc3Sc3ccc(C(F)(F)F)cc32)cc(OC)c1OC`, the entry is “inactive”; as for `CSc1nnnn1-c1c(C)cc(C)cc1C`, “inactive”; as for `COc1ccccc1C(CNC(=O)c1cccc(NS(=O)(=O)c2ccc(Br)cc2)c1)N(C)C` (centres undefined), -8.15 (active). Turning to `COc1cccc(C(=O)Nc2cccnc2)c1OC`, the B-score result was “inactive”. Turning to `CCC(NC(=O)c1ccccc1NC(=O)c1ccccc1)C(=O)NNC(=O)CSc1nc2ccccc2o1` (centres undefined), the B-score result was “inactive”.

For `Cc1ccc(N2C(=O)CC(Nc3cccc4ccccc34)C2=O)cc1` (centres undefined), the B-score is -8.55 (active).

`CCOC(=O)c1c(NC(=O)NC(C)(C)C)sc2c1CCN(C)C2`: the B-score is -8.36 (active). On to `CCCCn1c(N)c(N(CC)C(=O)c2ccc(N(C)S(=O)(=O)c3ccc(C)cc3)cc2)c(=O)[nH]c1=O`, for which the B-score entry is “inactive”. The value for `O=C(c1ccccc1F)N1CCN(S(=O)(=O)c2ccc(Br)cc2)CC1` was “inactive”; that for `CCCCCCCCCCOC(=O)Cn1c(COc2ccc(C)cc2)[n+](C)c2ccccc21` was -8.44 (active); that for `O=C(Nc1cccn(Cc2c(Cl)cccc2Cl)c1=O)c1ccc(Cl)cc1` was “inactive”.

Take `Cc1cccc2sc(N(CCCN(C)C)C(=O)CCS(=O)(=O)c3ccccc3)nc12`: the B-score was -8.92 (active). For `O=[N+]([O-])c1ccccc1OCCCCN1CCCCC1`, the B-score result is “inactive”. For `CC(C)c1ccc(NC(=O)Cn2ncc3ccccc32)cc1`, the B-score entry is “inactive”. As for `CCOc1ccc(S(=O)(=O)Nc2ccc(C(=O)NCCCN3CCCC3=O)cc2)cc1`, the entry is “inactive”; as for `CN(C)CCCN(C(=O)c1ccc(S(=O)(=O)N2CCCCCC2)cc1)c1nc2ccc(Br)cc2s1`, “inactive”; as for `COc1ccc(C(C(O)C(=O)c2c[nH]c3ccccc23)N2CCN(c3ccccc3)CC2)cc1` (centres undefined), “inactive”. The value for `CC1CCN(c2ccc(S(=O)(=O)Nc3cc(C(=O)O)cc(C(=O)O)c3)cc2[N+](=O)[O-])CC1` was “inactive”; that for `O=C(Cn1c(N2CCN(C/C=C/c3ccccc3)CC2)nc2ccccc21)c1ccccc1` was -8 (active); that for `COc1ccc2[nH]cc(/C=C(/C#N)S(=O)(=O)c3ccccc3)c2c1` was “inactive”. On to `Cc1cc(C(=O)OCC(=O)Nc2ccc(F)c(F)c2)c(C)o1`, for which the B-score result was “inactive”. Turning to `COc1ccc(CCNC(=O)CC2SC(=Nc3cc(C)cc(C)c3)NC2=O)cc1OC` (centres undefined), the B-score entry was “inactive”. As for `Cc1ccc(C)c(N2CCN(C(=O)CCCCn3c(=O)[nH]c4ccccc4c3=O)CC2)c1`, the B-score result is “inactive”. For `N/C(=N\OC(=O)Cc1ccc([N+](=O)[O-])cc1)c1ccccn1`, the B-score result was “inactive”. The value for `O=C(Nc1ccccc1C(=O)Nc1ccncc1)c1ccc([N+](=O)[O-])cc1` was “inactive”.

Take `O=C(/C=C/c1ccc([N+](=O)[O-])o1)NNC(=O)c1ccc(F)cc1`: the B-score entry is “inactive”. `Cc1cccc(C(=O)Nc2ccc(CC(=O)O)cc2)c1`: the B-score result is “inactive”. The value for `CC(C)Cn1c(CCC(=O)O)ccc1-c1cccs1` was -7.21 (active); that for `COC(=O)c1cccc(N(CC(=O)NCC2CCCO2)C(=O)CCC(=O)Nc2cc(C)on2)c1` (centres undefined) was “inactive”; that for `O=C(N/N=C/c1cccc(OCc2ccccc2)c1)c1ccc(Br)o1` was -7.35 (active). On to `O=C(O)CC(SCC(=O)Nc1ccc(Br)cc1)C(=O)O` (centres undefined), for which the B-score entry was “inactive”. With `CCOC(=O)c1csc(NC(=O)c2ccc(S(=O)(=O)N3CCCC3)cc2)n1`, the B-score result was “inactive”. Regarding `CCN1CCN(c2sc(S(C)(=O)=O)nc2S(=O)(=O)c2ccc(Cl)cc2)CC1`, the B-score entry is “inactive”. As for `CCOc1ccc(NC(=O)COc2ccc(S(=O)(=O)N3CCCC3)cc2)cc1`, the entry is “inactive”; as for `Cc1ccc(OCCCCN2CCCCC2)c(Br)c1`, -7.76 (active). The value for `CN(C)C(=O)Cn1c(=O)n(S(=O)(=O)c2ccccc2)c2ccccc21` was “inactive”; that for `C=CCNC(=O)COC(=O)CNC(=O)c1cc(Cl)cc([N+](=O)[O-])c1` was “inactive”. On to `O=C(COC(=O)Cc1ccc(Br)cc1)Nc1c(F)c(F)c(F)c(F)c1F`, for which the B-score entry is “inactive”. The value for `Cc1cccc(C)c1NC(=O)CNC(=O)c1c(C)nn(-c2ccccc2)c1C` was “inactive”; that for `O=C(NCCCO)c1cc2c([nH]c3ccccc32)c(-c2ccc(F)cc2)n1` was “inactive”; that for `COc1cc(/C=C2/SC(=S)N(Cc3ccccc3)C2=O)cc(OC)c1O` was “inactive”. As for `CCCCCC(O)(CCN1CCCCC1)c1ccccc1` (centres undefined), the figure is -9.9 (active); as for `COn1c(-c2ccc(Cl)cc2Cl)nc2ncccc21`, “inactive”; as for `CN(C)CCOCCOc1ccc(Cl)c2ccccc12`, “inactive”.

For the compound `O=C(Nc1ccccc1C(=O)N1CCOCC1)C1CCC(=O)N1C1CCCC1` (centres undefined), the B-score result was “inactive”. `O=C1c2ccccc2C(=O)c2c1cccc2N1CCN(C/C=C/c2ccccc2)CC1`: the B-score entry is “inactive”. As for `CCCCOc1ccc(C(=O)NN2CCN(C)CC2)cc1`, the entry is “inactive”; as for `O=C(NCc1ccccc1)C1CCCN(c2nc3ccsc3c(=O)s2)C1` (centres undefined), “inactive”. As for `Cc1cc([N+](=O)[O-])ccc1NC1CCCC1`, the entry is “inactive”; as for `FC(F)(F)c1cccc(-c2nc(COc3ccc(Cl)cc3Cl)no2)c1`, -7.64 (active). The value for `O=C(CN1CCCCCC1)N1c2ccccc2Sc2ccc(C(F)(F)F)cc21` was -7.9 (active).

For the compound `Cc1ccc(SCC(=O)c2cc(C)c(OC(=S)N(C)C)c(C)c2)cc1`, the B-score is -8.33 (active). `CC(C)=CCN1CCN(CCCc2ccccc2)CC1CCO` (centres undefined): the B-score entry was “inactive”.

Turning to `Cc1cnc(C(=O)N2CCCC(N3CCN(c4ccccc4F)CC3)C2)cn1` (centres undefined), the B-score entry was “inactive”. The value for `COc1cc(C2OC(c3cc(OC)c(OC)c(OC)c3)C(C)C2C)cc(OC)c1OC` (centres undefined) was “inactive”; that for `CCS(=O)(=O)C1=NSC2=NC(=O)/C(=C\c3ccc(OS(=O)(=O)c4ccccc4)cc3)C(=N)N21` was “inactive”; that for `N/C(Cc1ccc([N+](=O)[O-])cc1)=N\OC(=O)C1CCCCC1` was “inactive”. With `N[C@@H](Cc1ccccc1)C(=O)N1CCOCC1`, the B-score result is “inactive”. For `CCC1CCCCN1CCCNC(=O)c1cc2c(Cl)nc3ccccc3c2s1` (centres undefined), the B-score was -8.65 (active). As for `CC(=O)C1C(c2ccc(Cl)cc2)c2c(n[nH]c2C)CC1(C)O` (centres undefined), the entry is “inactive”; as for `Nc1nnc(SCC(=O)NC2CCCc3ccccc32)s1` (centres undefined), “inactive”; as for `CN(C)c1ccc(/C=C2\NC(=S)N(Cc3ccccc3)C2=O)cc1`, -12 (active). `Cc1ccc(C)c(N2CCN(C(=O)CCCCCn3c(=S)[nH]c4ccc(N5CCOCC5)cc4c3=O)CC2)c1`: the B-score was -10.9 (active). As for `O=C(NC(Cc1ccccc1)C(=O)N1CCCC1C(=O)O)c1ccccc1` (stereo not drawn) (Bz-Phe-Pro-OH; configuration not given here), the entry is “inactive”; as for `Cc1cc(C)cc(NS(=O)(=O)c2ccc(F)cc2)c1`, “inactive”. The value for `Cc1cc(S(=O)(=O)Nc2ccc(C(=O)NCC(c3ccco3)N3CCCC3)cc2)ccc1F` (centres undefined) was “inactive”; that for `Cc1ccc(C(C)(C)C)c(OCCCCN2CCCC2)c1` was “inactive”; that for `COc1ccc(C(=O)NC(=S)Nc2ccccc2N2CCN(S(C)(=O)=O)CC2)cc1OC` was “inactive”. For the compound `CN(Cc1ccccc1)c1nc2c(c(=O)[nH]c(=O)n2C)n1CCSc1nc2ccccc2[nH]1`, the B-score entry is “inactive”. The value for `CC(=O)N1CCN(S(=O)(=O)c2c(F)cc(F)c(Cl)c2F)CC1` was “inactive”; that for `CCCN(CCc1ccccc1)C1CCc2c(O)cccc2C1` (centres undefined) was -10.2 (active). For `O=C(NCC1CCCO1)c1cc(-c2ccccc2)nc2ccccc12` (centres undefined), the B-score entry was “inactive”.

On to `COC(=O)c1ccccc1NC(=O)CSc1nnnn1C`, for which the B-score result is “inactive”. The value for `O=C(NNC(=S)NCc1ccco1)C(c1ccccc1)c1ccccc1` was “inactive”; that for `Cc1cnc(C(=O)OCc2c(C)cc(C(C)(C)C)cc2C)cn1` was “inactive”. As for `CCN1CCN(c2ccc([N+](=O)[O-])cc2C(=O)c2ccc(Cl)cc2)CC1`, the figure is -7.47 (active); as for `CCCN(CCC)c1nc2c(C)cccn2c(=O)c1/C=C1/SC(=S)N(Cc2ccco2)C1=O`, “inactive”; as for `C=CS(=O)c1sc(Cl)c(N2CCOCC2)c1[N+](=O)[O-]` (centres undefined), “inactive”.

On to `CC1(c2ccc3ccccc3c2)NC(=O)N(CC(N)=O)C1=O` (centres undefined), for which the B-score result was “inactive”.

With `Cc1ccc(C(=O)CSc2ccccc2C(=O)O)cc1`, the B-score entry is “inactive”. For the compound `CN(C)CCCN(C(=O)c1ccc(S(=O)(=O)N2CCCCCC2)cc1)c1nc2cc3c(cc2s1)OCCO3`, the B-score was -7.42 (active).

In the case of `FC(F)(F)C1CCCN(c2nsc3ccccc23)C1` (centres undefined), the B-score result was “inactive”. The value for `Cc1ccc(-c2nc(CS(=O)(=O)CC(=O)NCc3ccc4c(c3)OCO4)c(C)o2)cc1` was “inactive”; that for `Cc1nn(Cc2ccc(C(=O)N3N=C(C(F)F)CC3(O)C(F)F)cc2)c(C)c1[N+](=O)[O-]` (centres undefined) was “inactive”. The value for `Cc1ccc(C)c(NC2=NCC(=O)N2c2ccc3c(c2)OCCO3)c1` was “inactive”. With `Nc1nc(SCc2cccc(Br)c2)n[nH]1`, the B-score entry is “inactive”. Regarding `CC(C)(C)c1ccc(C(=O)N2CCN(CCNC(=O)C(=O)Nc3ccc(F)cc3)CC2)cc1`, the B-score entry is “inactive”. Regarding `C=CCn1c(=N)n(CC(O)COc2ccc(OC)cc2)c2ccccc21` (centres undefined), the B-score entry was “inactive”. As for `COc1ccc(-c2cc(C(=O)Nc3ccccc3O)c3ccccc3n2)cc1`, the entry is “inactive”; as for `COc1ccccc1CCCNC(=O)C1CCC(=O)N(CCN2CCOCC2)C1` (centres undefined), “inactive”. Take `Cn1nnnc1SCC(=O)N1CCN(C(c2ccccc2)c2ccccc2)CC1`: the B-score entry was “inactive”. With `CC1(C)C=C2[C@H]3CC[C@@H]4[C@@]5(C)CCC(=O)C(C)(C)[C@@H]5CC[C@@]4(C)[C@]3(C)CC[C@@]2(C(=O)O)CC1`, the B-score was -9.3 (active).

For `Cc1ccc(SCC(=O)Nc2ccc3c(c2)OCCO3)cc1`, the B-score result was “inactive”.

For `CN(C)CCCN1C(=O)CSC1c1ccc([N+](=O)[O-])cc1` (centres undefined), the B-score entry is “inactive”. For `O=C(CSc1ncccn1)N1CCCC1`, the B-score result is “inactive”. The value for `CCS(=O)(=O)Nc1ccc(C2=NN(S(=O)(=O)c3ccc(F)cc3)C(c3ccco3)C2)cc1` (centres undefined) was -7.77 (active); that for `CCC1=Nc2cc(C(=O)NCCN3CCCC3)ccc2Sc2ccc(C)cc21` was “inactive”.

As for `CN(C)CCCNC(=O)c1cc(C(=O)Cc2ccc(Cl)cc2)c[nH]1`, the B-score entry is “inactive”.
